Source: article PMC10884431 (Heliyon, 2024)

Columns and labels:
alpha-glucosidase = conditions: from the lichen Parmotrema dilatatum; cited from earlier work
[1] = biological target: SARS-CoV-2 main protease (M^pro) (Severe acute respiratory syndrome coronavirus 2, UniProt P0DTD1); assay: M^pro inhibition assay; format: biochemical; conditions: read-out: SARS-CoV-2 M^pro inhibition percentage, reference at 1 μM
[2] = biological target: HIV-1 reverse transcriptase (Human immunodeficiency virus type 1 group M subtype B, UniProt P03366); assay: HIV-1 reverse transcriptase inhibition assay; format: biochemical; conditions: positive control at 1 μM
Summary of the method: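 Test compound in DMSO is added, then reverse transcriptase (25 nM solution), and the mix is held 30 min at room temperature. The reaction is stopped with EDTA, PicoGreen is added and endpoint fluorescence is read at 485/535 nm. % inhibition is taken against a DMSO control, minus an EDTA-pretreated blank. Nevirapine is the reference.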

macrophages = assay: Nitric oxide; format: cell-based; conditions: positive control at 5 μM
Summary of the method: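 NO production measured by absorbance at 540 nm on a microplate reader. The assay was run in triplicate and repeated in three independent experiments.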

With COC(=O)c1c(C)c(Cc2c(O)c(Oc3c(C=O)c(O)cc(C)c3C(=O)OC)c3c(c2O)C(=O)O[C@@H]3O)c(O)c(C=O)c1O [parmetherines A] as the compound, how does the “Alpha-glucosidase inhibition (in words)” value (alpha-glucosidase) read?
Its value is “strong”.

Which “Alpha-glucosidase inhibition (in words)” value (alpha-glucosidase) does the source give for COC(=O)c1c(C)c(Cc2c(O)c(Oc3c(C=O)c(O)cc(C)c3C(=O)OC)c3c(c2O)C(=O)O[C@@H]3OC)c(O)c(C=O)c1O [parmetherines B] here?
The value was “strong”.

With Cc1cccc(C)c1OCC(=O)N[C@@H](Cc1ccccc1)[C@@H](O)C[C@H](Cc1ccccc1)NC(=O)[C@H](C(C)C)N1CCCNC1=O [Lopinavir] as the compound, how does the inhibition at 1 µM [1] read?
The inhibition at 1 µM was 47.7 ± 1.7%.

Which “HIV-1 reverse transcriptase inhibition percentage” value [2] does the source give for Cc1ccnc2c1NC(=O)c1cccnc1N2C1CC1 [Nevirapine] here?
Its value is 38.3 ± 2.5%.

With Cc1ccc(S(=O)(=O)/C=C/C#N)cc1 [Bay 11–7082] as the compound, how does the “% NO inhibition ±SD” value (macrophages) read?
The value was 72.5 ± 3.9%.

And the “% Cell viability ±SD” value (macrophages; NO assay)?
Its value is 82.7 ± 5.3%.
